Test results: ChEMBL document CHEMBL1138520, “Molecular and conformational determinants of pituitary adenylate cyclase-activating polypeptide (PACAP) for activation of the PAC1 receptor” (J Med Chem, 2009)
pEC50, pIC50: −log10 of the molar value. Where a SMILES comes first, the peptide text is derived from it.

Key:
[1] = target: T1, Pituitary adenylate cyclase-activating polypeptide type I receptor (Homo sapiens, UniProt P41586); test: Agonist activity at human recombinant PAC1 receptor expressed in CHO cells assessed as PACAP38-induced calcium mobilization by FLIPR assay; type: functional, cell-based
Procedure, shortened: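 CHO cells stably expressing recombinant human PAC1, plated 24 h before assay, loaded with fluo-4 AM for 60 min at 37 °C in the dark, then rinsed into HBSS for 15 min at 37 °C. EC50 and efficacy came from nonlinear regression; 4-10 independent assays in duplicate.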
Target sequence in this assay (P41586 whole entry): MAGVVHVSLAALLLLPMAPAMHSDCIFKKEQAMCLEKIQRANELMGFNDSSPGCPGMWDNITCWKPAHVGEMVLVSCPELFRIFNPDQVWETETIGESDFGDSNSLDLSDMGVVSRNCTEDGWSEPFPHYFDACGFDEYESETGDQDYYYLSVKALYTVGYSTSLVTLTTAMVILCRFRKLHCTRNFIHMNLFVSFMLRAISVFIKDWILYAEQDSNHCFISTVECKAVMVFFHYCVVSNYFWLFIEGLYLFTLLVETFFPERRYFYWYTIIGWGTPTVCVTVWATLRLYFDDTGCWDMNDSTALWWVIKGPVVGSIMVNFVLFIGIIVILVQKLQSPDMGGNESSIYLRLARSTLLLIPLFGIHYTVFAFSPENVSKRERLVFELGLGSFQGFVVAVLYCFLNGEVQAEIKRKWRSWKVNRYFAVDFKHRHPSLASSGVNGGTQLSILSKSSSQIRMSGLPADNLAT

[2] = target: T1, Pituitary adenylate cyclase-activating polypeptide type I receptor; test: Displacement of [125I]Ac-PACAP27 from human recombinant PAC1 receptor expressed in CHO cells by gamma- counter; type: cell-based
Target sequence in this assay (P41586 whole entry): as above

[3] = target: T1, Pituitary adenylate cyclase-activating polypeptide type I receptor; test: Agonist activity at human recombinant PAC1 receptor expressed in CHO cells assessed as PACAP38-induced calcium mobilization by FLIPR assay relative to PACAP38; type: functional, cell-based
Procedure, shortened: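 CHO cells stably expressing recombinant human PAC1, plated 24 h before assay, loaded with fluo-4 AM for 60 min at 37 °C in the dark, then rinsed into HBSS for 15 min at 37 °C. Peptide was added 18 s into a 150 s read (ex 480/em 525 nm), at final concentrations of 1 × 10-12 to 1 × 10^-5 M. Response was normalised to 1 × 10^-5 M PACAP38 on each plate. EC50 and efficacy came from nonlinear regression; 4-10 independent assays in duplicate.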
Target sequence in this assay (P41586 21-468 limits assumed): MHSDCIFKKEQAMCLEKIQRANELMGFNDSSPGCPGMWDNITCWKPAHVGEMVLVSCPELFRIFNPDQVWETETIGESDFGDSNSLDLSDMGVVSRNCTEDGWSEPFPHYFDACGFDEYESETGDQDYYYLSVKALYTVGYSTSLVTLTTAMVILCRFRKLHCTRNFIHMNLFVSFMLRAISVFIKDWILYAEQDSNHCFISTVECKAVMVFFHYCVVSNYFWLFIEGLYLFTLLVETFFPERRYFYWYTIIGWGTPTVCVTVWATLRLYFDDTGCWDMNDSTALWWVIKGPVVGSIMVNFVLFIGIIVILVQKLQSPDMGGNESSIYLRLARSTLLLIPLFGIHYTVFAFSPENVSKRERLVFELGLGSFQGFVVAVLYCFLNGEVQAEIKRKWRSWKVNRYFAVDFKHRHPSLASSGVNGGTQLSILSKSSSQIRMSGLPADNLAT

CC[C@H](C)[C@H](NC(=O)CNC(=O)[C@H](CC(=O)O)NC(=O)[C@H](CO)NC(=O)[C@H](C)N)C(=O)N[C@@H](Cc1ccccc1)C(=O)N[C@H](C(=O)N[C@@H](CC(=O)O)C(=O)N[C@@H](CO)C(=O)N[C@@H](Cc1ccc(O)cc1)C(=O)N[C@@H](CO)C(=O)N[C@@H](CCCN=C(N)N)C(=O)N[C@@H](Cc1ccc(O)cc1)C(=O)N[C@@H](CCCN=C(N)N)C(=O)N[C@@H](CCCCN)C(=O)N[C@@H](CCC(N)=O)C(=O)N[C@@H](CCSC)C(=O)N[C@@H](C)C(=O)N[C@H](C(=O)N[C@@H](CCCCN)C(=O)N[C@@H](CCCCN)C(=O)N[C@@H](Cc1ccc(O)cc1)C(=O)N[C@@H](CC(C)C)C(=O)N[C@@H](C)C(=O)N[C@@H](C)C(=O)N[C@H](C(=O)N[C@@H](CC(C)C)C(=O)NCC(=O)N[C@@H](CCCCN)C(=O)N[C@@H](CCCN=C(N)N)C(=O)N[C@@H](Cc1ccc(O)cc1)C(=O)N[C@@H](CCCCN)C(=O)N[C@@H](CCC(N)=O)C(=O)N[C@@H](CCCN=C(N)N)C(=O)N[C@H](C(=O)N[C@@H](CCCCN)C(=O)N[C@@H](CC(N)=O)C(=O)N[C@@H](CCCCN)C(N)=O)C(C)C)C(C)C)C(C)C)[C@@H](C)O (H-ASDGIFTDSYSRYRKQMAVKKYLAAVLGKRYKQRVKNK-NH2) was tested, and the pEC50 [1] was 7.96 and the pIC50 [2] was 7.31.

For CC[C@H](C)[C@H](NC(=O)CNC(=O)[C@H](CC(=O)O)NC(=O)[C@H](CO)NC(=O)[C@@H](N)Cc1cnc[nH]1)C(=O)N[C@@H](Cc1ccccc1)C(=O)N[C@@H](C(=O)N[C@@H](CC(=O)O)C(=O)N[C@@H](CO)C(=O)N[C@@H](Cc1ccc(O)cc1)C(=O)N[C@@H](CO)C(=O)N[C@@H](CCCNC(=N)N)C(=O)N[C@@H](Cc1ccc(O)cc1)C(=O)N[C@@H](CCCNC(=N)N)C(=O)N[C@@H](CCCCN)C(=O)N[C@@H](CCC(N)=O)C(=O)N[C@@H](CCSC)C(=O)N[C@@H](C)C(=O)N[C@H](C(=O)N[C@@H](CCCCN)C(=O)N[C@@H](CCCCN)C(=O)N[C@@H](Cc1ccc(O)cc1)C(=O)N[C@@H](CC(C)C)C(=O)N[C@@H](C)C(=O)N[C@@H](C)C(=O)N[C@H](C(=O)N[C@@H](CC(C)C)C(=O)NCC(=O)N[C@@H](CCCCN)C(=O)N[C@@H](CCCNC(=N)N)C(=O)N[C@@H](Cc1ccc(O)cc1)C(=O)N[C@@H](CCCCN)C(=O)N[C@@H](CCC(N)=O)C(=O)N[C@@H](CCCNC(=N)N)C(=O)N[C@H](C(=O)N[C@@H](CCCCN)C(=O)N[C@@H](CC(N)=O)C(=O)N[C@@H](CCCCN)C(N)=O)C(C)C)C(C)C)C(C)C)[C@H](C)O, the pEC50 [1] was 8.14 and the pIC50 [2] was 6.92.

CC[C@H](C)[C@H](NC(=O)CNC(=O)[C@H](CC(=O)O)NC(=O)[C@H](CO)NC(=O)[C@@H](N)Cc1cncn1C)C(=O)N[C@@H](Cc1ccccc1)C(=O)N[C@H](C(=O)N[C@@H](CC(=O)O)C(=O)N[C@@H](CO)C(=O)N[C@@H](Cc1ccc(O)cc1)C(=O)N[C@@H](CO)C(=O)N[C@@H](CCCN=C(N)N)C(=O)N[C@@H](Cc1ccc(O)cc1)C(=O)N[C@@H](CCCN=C(N)N)C(=O)N[C@@H](CCCCN)C(=O)N[C@@H](CCC(N)=O)C(=O)N[C@@H](CCSC)C(=O)N[C@@H](C)C(=O)N[C@H](C(=O)N[C@@H](CCCCN)C(=O)N[C@@H](CCCCN)C(=O)N[C@@H](Cc1ccc(O)cc1)C(=O)N[C@@H](CC(C)C)C(=O)N[C@@H](C)C(=O)N[C@@H](C)C(=O)N[C@H](C(=O)N[C@@H](CC(C)C)C(=O)NCC(=O)N[C@@H](CCCCN)C(=O)N[C@@H](CCCN=C(N)N)C(=O)N[C@@H](Cc1ccc(O)cc1)C(=O)N[C@@H](CCCCN)C(=O)N[C@@H](CCC(N)=O)C(=O)N[C@@H](CCCN=C(N)N)C(=O)N[C@H](C(=O)N[C@@H](CCCCN)C(=O)N[C@@H](CC(N)=O)C(=O)N[C@@H](CCCCN)C(N)=O)C(C)C)C(C)C)C(C)C)[C@@H](C)O was tested, and the pEC50 [1] was 8.62 and the pIC50 [2] was 8.12.

CC[C@H](C)[C@H](NC(=O)CNC(=O)[C@H](CC(=O)O)NC(=O)[C@H](CO)NC(=O)[C@@H](N)Cc1cn(C)cn1)C(=O)N[C@@H](Cc1ccccc1)C(=O)N[C@H](C(=O)N[C@@H](CC(=O)O)C(=O)N[C@@H](CO)C(=O)N[C@@H](Cc1ccc(O)cc1)C(=O)N[C@@H](CO)C(=O)N[C@@H](CCCN=C(N)N)C(=O)N[C@@H](Cc1ccc(O)cc1)C(=O)N[C@@H](CCCN=C(N)N)C(=O)N[C@@H](CCCCN)C(=O)N[C@@H](CCC(N)=O)C(=O)N[C@@H](CCSC)C(=O)N[C@@H](C)C(=O)N[C@H](C(=O)N[C@@H](CCCCN)C(=O)N[C@@H](CCCCN)C(=O)N[C@@H](Cc1ccc(O)cc1)C(=O)N[C@@H](CC(C)C)C(=O)N[C@@H](C)C(=O)N[C@@H](C)C(=O)N[C@H](C(=O)N[C@@H](CC(C)C)C(N)=O)C(C)C)C(C)C)[C@@H](C)O was tested, and the pEC50 [1] was 6.41 and the pIC50 [2] was 7.67.

CC[C@H](C)[C@H](NC(=O)CNC(=O)[C@H](CC(=O)O)NC(=O)[C@H](CO)NC(=O)[C@@H](N)Cc1cn(C)cn1)C(=O)N[C@@H](Cc1ccccc1)C(=O)N[C@H](C(=O)N[C@@H](CC(=O)O)C(=O)N[C@@H](CO)C(=O)N[C@@H](Cc1ccc(O)cc1)C(=O)N[C@@H](CO)C(=O)N[C@@H](CCCN=C(N)N)C(=O)N[C@@H](Cc1ccc(O)cc1)C(=O)N[C@@H](CCCN=C(N)N)C(=O)N[C@@H](CCCCN)C(=O)N[C@@H](CCC(N)=O)C(=O)N[C@@H](CCSC)C(=O)N[C@@H](C)C(=O)N[C@H](C(=O)N[C@@H](CCCCN)C(=O)N[C@@H](CCCCN)C(=O)N[C@@H](Cc1ccc(O)cc1)C(=O)N[C@@H](CC(C)C)C(=O)N[C@@H](C)C(=O)N[C@@H](C)C(=O)N[C@H](C(=O)N[C@@H](CC(C)C)C(=O)NCC(=O)N[C@@H](CCCCN)C(=O)N[C@@H](CCCN=C(N)N)C(=O)N[C@@H](Cc1ccc(O)cc1)C(=O)N[C@@H](CCCCN)C(=O)N[C@@H](CCC(N)=O)C(=O)N[C@@H](CCCN=C(N)N)C(=O)N[C@H](C(=O)N[C@@H](CCCCN)C(=O)N[C@@H](CC(N)=O)C(=O)N[C@@H](CCCCN)C(N)=O)C(C)C)C(C)C)C(C)C)[C@@H](C)O gave a pEC50 [1] of 7.42 and a pIC50 [2] of 7.95.

In the case of CC[C@H](C)[C@H](NC(=O)CNC(=O)[C@H](CC(=O)O)NC(=O)[C@H](CO)NC(=O)[C@H](C)N)C(=O)N[C@@H](Cc1ccccc1)C(=O)N[C@H](C(=O)N[C@@H](CC(=O)O)C(=O)N[C@@H](CO)C(=O)N[C@@H](Cc1ccc(O)cc1)C(=O)N[C@@H](CO)C(=O)N[C@@H](CCCNC(=N)N)C(=O)N[C@@H](Cc1ccc(O)cc1)C(=O)N[C@@H](CCCNC(=N)N)C(=O)N[C@@H](CCCCN)C(=O)N[C@@H](CCC(N)=O)C(=O)N[C@@H](CCSC)C(=O)N[C@@H](C)C(=O)N[C@H](C(=O)N[C@@H](CCCCN)C(=O)N[C@@H](CCCCN)C(=O)N[C@@H](Cc1ccc(O)cc1)C(=O)N[C@@H](CC(C)C)C(=O)N[C@@H](C)C(=O)N[C@@H](C)C(=O)N[C@H](C(=O)N[C@@H](CC(C)C)C(=O)NCC(=O)N[C@@H](CCCCN)C(=O)N[C@@H](CCCNC(=N)N)C(=O)N[C@@H](Cc1ccc(O)cc1)C(=O)N[C@@H](CCCCN)C(=O)N[C@@H](CCC(N)=O)C(=O)N[C@@H](CCCNC(=N)N)C(=O)N[C@H](C(=O)N[C@@H](CCCCN)C(=O)N[C@@H](CC(N)=O)C(=O)N[C@@H](CCCCN)C(N)=O)C(C)C)C(C)C)C(C)C)[C@@H](C)O (H-ASDGIFTDSYSRYRKQMAVKKYLAAVLGKRYKQRVKNK-NH2), the Emax [3] was 82.6%.
